Measurements reported in ChEMBL document CHEMBL1153287, “First small molecular inhibitors of T. brucei dolicholphosphate mannose synthase (DPMS), a validated drug target in African sleeping sickness” (Bioorg Med Chem Lett, 2009).
Active and inactive are the calls of the source. The rule behind the calls is not given here.

Legend:
Trypanosoma brucei [1] = experiment: Inhibition of Trypanosoma brucei DPMS expressed in Escherichia coli assessed as residual enzyme activity at 1 mM relative to untreated control
How it was run: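 Recombinant full-length membrane-bound T. brucei DPMS in E. coli membranes (70 ng/ml total protein). Buffer: 50 mM Na–Hepes pH 7.4, 25 mM KCl, 5 mM MgCl2, 5 mM MnCl2, 0.1% n-octyl-glucopyranoside. Substrates: dehydrofarnesol-phosphate and GDP-[3H]Man. Inhibitor at 1 mM; 10 min at 30 °C. Lipids extracted in CHCl3:MeOH, butanol phase counted. Activity relative to a no-inhibitor control.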

Trypanosoma brucei [2] = experiment: Antitrypanosomal activity against Trypanosoma brucei 427; format: functional; details: read-out: ED50 (the source's name)
How it was run: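 Bloodstream-form T. brucei strain 427 in culture; viability read by Alamar Blue; ED50 in μM; each experiment run at least in duplicate.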

[3] = Cytotoxicity against human HeLa cells by alamar blue assay; format: cell-based; details: read-out: ED50 (the source's name)
How it was run: (§1)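 HeLa cells treated at 0.1 and 1.0 mM final; viability by Alamar Blue; inhibition expressed relative to a DMSO-only control.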

Trypanosoma brucei [4] = experiment: Inhibition of Trypanosoma brucei 117 DPMS-mediated glycosylphosphatidylinositol anchor biosynthesis assessed as reduction of dolicholphosphate-mannose formation
How it was run: (§2)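 Cell-free GPI synthesis using bloodstream T. brucei variant 117 membranes, 1 × 10^7 cell equivalents per assay. Membranes washed in Hepes pH 7.4/KCl/MgCl2 buffer with TLCK and leupeptin. Reaction in buffer with MnCl2, tunicamycin and dithiothreitol. Labelled with GDP-[3H]Man plus 1 mM UDP-GlcNAc. Inhibitor in DMSO, 1 mM final.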

Trypanosoma brucei [5] = experiment: Inhibition of glycosylphosphatidylinositol anchor biosynthesis in Trypanosoma brucei 117 cell-free system assessed as reduction of Manalpha1-2Manalpha1-6Manalpha1-4GlcNH2-(acyl)PI formation; format: functional; how it was run: as §2
Trypanosoma brucei [6] = experiment: Inhibition of glycosylphosphatidylinositol anchor biosynthesis in Trypanosoma brucei 117 cell-free system assessed as reduction of Manalpha1-2Manalpha1-6Manalpha1-4GlcNH2-PI formation; format: functional; how it was run: as §2
Trypanosoma brucei [7] = experiment: Inhibition of glycosylphosphatidylinositol anchor biosynthesis in Trypanosoma brucei 117 cell-free system assessed as reduction of Manalpha1-4GlcNH2-PI formation; format: functional; how it was run: as §2
Trypanosoma brucei [8] = experiment: Inhibition of glycosylphosphatidylinositol anchor biosynthesis in Trypanosoma brucei 117 cell-free system assessed as reduction of Manalpha1-6Manalpha1-4GlcNH2-PI formation formation; format: functional; how it was run: as §2
Trypanosoma brucei [9] = experiment: Inhibition of glycosylphosphatidylinositol anchor biosynthesis in Trypanosoma brucei 117 cell-free system assessed as reduction of ethanolamine-P-Manalpha1-2Manalpha1-6Manalpha1-4GlcNH2-PI formation; format: functional; how it was run: as §2
[10] = Cytotoxicity against human HeLa cells assessed as growth inhibition at 1 mM by alamar blue assay; format: cell-based; how it was run: as §1

| Structure (SMILES) | Activity (Trypanosoma brucei [1]) [%] | EC50 (Trypanosoma brucei [2]) [µM] | inhibition (Trypanosoma brucei [4]) | CC50 [3] [µM] | inhibition (Trypanosoma brucei [5]) | inhibition (Trypanosoma brucei [6]) | inhibition (Trypanosoma brucei [7]) | inhibition (Trypanosoma brucei [8]) | inhibition (Trypanosoma brucei [9]) | inhibition at 1000 µM [10] [%] |
| --- | --- | --- | --- | --- | --- | --- | --- | --- | --- | --- |
| O=C(O)CN1C(=O)/C(=C/c2ccc(Cl)cc2)SC1=S | 86 | 398 | – | – | – | – | – | – | – | – |
| O=C(O)CN1C(=O)/C(=C/c2cccc(O)c2)SC1=S | 90 | 345 | – | – | – | – | – | – | – | – |
| O=C(O)CN1C(=O)/C(=C/c2ccccc2O)SC1=S | 23 | 107 | inactive | > 1000 | Active | Active | Active | Active | Active | – |
| C#Cc1ccc(/C=C2\SC(=S)N(CC(=O)O)C2=O)cc1 | 94 | > 1000 | – | – | – | – | – | – | – | 20 |
| O=C(O)CN1C(=O)/C(=C/c2ccc(O)cc2)SC1=S | 70 | 427 | Active | > 1000 | Active | Active | Active | Active | Active | – |
| N#Cc1ccc(/C=C2\SC(=S)N(CC(=O)O)C2=O)cc1 | 73 | 244 | – | – | – | – | – | – | – | – |

Now from value to compound, other results behind:

| Activity (Trypanosoma brucei [1]) [%] | EC50 (Trypanosoma brucei [2]) [µM] | inhibition (Trypanosoma brucei [4]) | Structure (SMILES) | CC50 [3] [µM] | inhibition (Trypanosoma brucei [5]) | inhibition (Trypanosoma brucei [6]) | inhibition (Trypanosoma brucei [7]) | inhibition (Trypanosoma brucei [8]) | inhibition (Trypanosoma brucei [9]) | inhibition at 1000 µM [10] [%] |
| --- | --- | --- | --- | --- | --- | --- | --- | --- | --- | --- |
| 23 | 96 | – | O=C(O)CN1C(=O)/C(=C/c2cccc(OCc3ccccc3)c2)SC1=S | > 1000 | – | – | – | – | – | – |
| 42 | 232 | – | O=C(O)CN1C(=O)/C(=C/c2ccccc2)SC1=S | > 1000 | – | – | – | – | – | – |
| 20 | 492 | Active | O=C(O)CN1C(=O)/C(=C/c2ccc(OCc3ccccc3)c(OCc3ccccc3)c2)SC1=S | > 1000 | Active | Active | Active | Active | Active | – |
| 10 | 338 | inactive | O=C(O)CN1C(=O)/C(=C/c2ccc(OCc3ccccc3)cc2)SC1=S | > 1000 | Active | Active | Active | Active | Active | 20 |
